≈ marks a conversion by molar mass, not a printed value.
Experiments:
Type in all cases: functional
[1] = system: Mycolicibacterium smegmatis; assay: Antitubercular activity against Mycobacterium smegmatis ATCC 19420 after 7 days by resazurin assay; settings: ATCC 19420, 168 h
How it was run: (§1)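 Middlebrook 7H9 broth with 10% OADC, culture adjusted to McFarland 2. 50 µL culture added to 150 µL fresh medium. Stocks at 2 mg/mL in DMF, tested first at 1, 10 and 100 µg/mL, then at 0.3125-5 µg/mL. DMF controls. After 7 days at 37 °C, 0.01% resazurin added. Blue-to-pink change read for MIC.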

[2] = system: Mycolicibacterium fortuitum; assay: Antitubercular activity against Mycobacterium fortuitum ATCC 19542 after 7 days by resazurin assay; settings: ATCC 19542, 168 h; how it was run: as §1
[3] = system: Mycobacterium tuberculosis; assay: Antitubercular activity against Mycobacterium tuberculosis H37Rv assessed as growth inhibition after 7 days by resazurin assay
How it was run: (§2)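 M. tuberculosis H37Rv ATCC 27294 grown in Middlebrook 7H9 broth with 10% OADC and adjusted to McFarland 2. Culture was diluted 1:4 into fresh medium. Compounds came from 2 mg/mL DMF stocks, screened first at 1, 10 and 100, then at 0.3125–5. DMF-only controls were included. After 7 days at 37 °C, 0.01% resazurin was added; a blue-to-pink change marked growth, and the MIC was read.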

Escherichia coli [4] = assay: Antibacterial activity against Escherichia coli ATCC 25922 after 16 to 18 hrs by […]
Staphylococcus aureus [5] = assay: Antibacterial activity against Staphylococcus aureus ATCC 25923 after 16 to 18 hrs by serial plate dilution method
Pseudomonas aeruginosa [6] = assay: Antibacterial activity against Pseudomonas aeruginosa ATCC 27853 after 16 to 18 hrs by […]
Klebsiella pneumoniae [7] = assay: Antibacterial activity against Klebsiella pneumoniae after 16 to 18 hrs by […]
Bacillus subtilis [8] = assay: Antibacterial activity against Bacillus subtilis after 16 to 18 hrs by […]
Escherichia coli [9] = assay: Antibacterial activity against Escherichia coli ATCC 25922 at MIC after 3 to 4 days
How it was run: (§3)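 Agar well diffusion on seeded agar plates, 20 mL agar per dish, dried 1 h at 37 °C. Wells punched and loaded with test compound in DMSO at its MIC. DMSO-only control. Plates run in triplicate and kept 3-4 days at 37 °C. Inhibition zone diameter measured.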

Staphylococcus aureus [10] = assay: Antibacterial activity against Staphylococcus aureus ATCC 25923 at […] after 3 to 4 days; how it was run: as §3
Pseudomonas aeruginosa [11] = assay: Antibacterial activity against Pseudomonas aeruginosa ATCC 27853 at MIC after 3 to 4 days; how it was run: as §3
Klebsiella pneumoniae [12] = assay: Antibacterial activity against Klebsiella pneumoniae at MIC after 3 to 4 days; how it was run: as §3
Bacillus subtilis [13] = assay: Antibacterial activity against Bacillus subtilis at MIC after 3 to 4 days; how it was run: as §3
Aspergillus flavus [14] = assay: Antifungal activity against Aspergillus flavus NCIM N0.524 after 3 to 4 days by serial plate dilution method
Aspergillus fumigatus [15] = assay: Antifungal activity against Aspergillus fumigatus NCIM N0.902 after 3 to 4 days by serial plate dilution method
Talaromyces marneffei [16] = assay: Antifungal activity against Penicillium marneffei after 3 to 4 days by serial plate dilution method
[17] = system: Trichophyton mentagrophytes; assay: Antifungal activity against Trichophyton mentagrophytes after 3 to 4 days by serial plate dilution method
Candida albicans [18] = assay: Antifungal activity against Candida albicans after 3 to 4 days by serial plate dilution method
Aspergillus flavus [19] = assay: Antifungal activity against Aspergillus flavus NCIM N0.524 at MIC after 3 to 4 days
How it was run: (§4)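 Fungal suspension made by transferring a loopful of culture to 3 mL saline and seeding agar plates, 20 mL agar per dish, dried 1 h at 37 °C. Punched wells loaded with test compound in DMSO at its MIC. DMSO-only control. Triplicate plates held 3-4 days at 37 °C. Inhibition zone diameter measured.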

Aspergillus fumigatus [20] = assay: Antifungal activity against Aspergillus fumigatus NCIM N0.902 at MIC after 3 to 4 days; how it was run: as §4
Talaromyces marneffei [21] = assay: Antifungal activity against Penicillium marneffei at MIC after 3 to 4 days; how it was run: as §4
[22] = system: Trichophyton mentagrophytes; assay: Antifungal activity against Trichophyton mentagrophytes at MIC after 3 to 4 days; how it was run: as §4
Candida albicans [23] = assay: Antifungal activity against Candida albicans at MIC after 3 to 4 days; how it was run: as §4
[24] = system: Mycobacterium tuberculosis; assay: Antitubercular activity against Mycobacterium tuberculosis H37Rv after 7 days by resazurin assay; settings: 168 h; how it was run: as §2

Row | Compound | MIC [1] [µg/mL] | MIC [2] [µg/mL] | growth inhibition (GI) [3] [%] | MIC (Escherichia coli [4]) [µg/mL] | MIC (Staphylococcus aureus [5]) [µg/mL] | MIC (Pseudomonas aeruginosa [6]) [µg/mL] | MIC (Klebsiella pneumoniae [7]) [µg/mL] | MIC (Bacillus subtilis [8]) [µg/mL] | diameter of the inhibition zone (DIZ) (Escherichia coli [9]) [mm] | diameter of the inhibition zone (DIZ) (Staphylococcus aureus [10]) [mm] | diameter of the inhibition zone (DIZ) (Pseudomonas aeruginosa [11]) [mm] | diameter of the inhibition zone (DIZ) (Klebsiella pneumoniae [12]) [mm] | diameter of the inhibition zone (DIZ) (Bacillus subtilis [13]) [mm] | MIC (Aspergillus flavus [14]) [µg/mL] | MIC (Aspergillus fumigatus [15]) [µg/mL] | MIC (Talaromyces marneffei [16]) [µg/mL] | MIC [17] [µg/mL] | MIC (Candida albicans [18]) [µg/mL] | diameter of the inhibition zone (DIZ) (Aspergillus flavus [19]) [mm] | diameter of the inhibition zone (DIZ) (Aspergillus fumigatus [20]) [mm] | further results
1 | N#Cc1ccc(C(=O)OCc2csc(N)n2)cn1 | > 100 | > 100 | 0 | 6.25 (≈ 24 µM) | 6.25 (≈ 24 µM) | 6.25 (≈ 24 µM) | 6.25 (≈ 24 µM) | 6.25 (≈ 24 µM) | 16 | 16 | 16 | 16 | 16 | 25 (≈ 96.1 µM) | 6.25 (≈ 24 µM) | 25 (≈ 96.1 µM) | 6.25 (≈ 24 µM) | 25 (≈ 96.1 µM) | <10 | 16 | diameter of the inhibition zone (DIZ) (Talaromyces marneffei [21]): <10 mm; diameter of the inhibition zone (DIZ) [22]: 16 mm; diameter of the inhibition zone (DIZ) (Candida albicans [23]): <10 mm; MIC [24]: > 100 µg/mL
2 | Nc1nc(COC(=O)c2c(F)cccc2Cl)cs1 | 10 (≈ 34.9 µM) | 10 (≈ 34.9 µM) | 95 | 25 (≈ 87.2 µM) | 6.25 (≈ 21.8 µM) | 12.5 (≈ 43.6 µM) | 12.5 (≈ 43.6 µM) | 6.25 (≈ 21.8 µM) | <10 | 16 | 11 | 11 | 16 | 25 (≈ 87.2 µM) | 25 (≈ 87.2 µM) | 25 (≈ 87.2 µM) | 25 (≈ 87.2 µM) | 12.5 (≈ 43.6 µM) | <10 | <10 | diameter of the inhibition zone (DIZ) (Talaromyces marneffei [21]): <10 mm; diameter of the inhibition zone (DIZ) [22]: <10 mm; diameter of the inhibition zone (DIZ) (Candida albicans [23]): 11 mm; MIC [24]: 0.625 µg/mL (≈ 2.18 µM)
3 | Nc1nc(COC(=O)c2c(F)cc(F)cc2F)cs1 | 10 (≈ 34.7 µM) | > 100 | <90 | 6.25 (≈ 21.7 µM) | 25 (≈ 86.7 µM) | 6.25 (≈ 21.7 µM) | 25 (≈ 86.7 µM) | 25 (≈ 86.7 µM) | 16 | <10 | 16 | <10 | <10 | 6.25 (≈ 21.7 µM) | 6.25 (≈ 21.7 µM) | 6.25 (≈ 21.7 µM) | 6.25 (≈ 21.7 µM) | 6.25 (≈ 21.7 µM) | 16 | 16 | diameter of the inhibition zone (DIZ) (Talaromyces marneffei [21]): 16 mm; diameter of the inhibition zone (DIZ) [22]: 16 mm; diameter of the inhibition zone (DIZ) (Candida albicans [23]): 16 mm; MIC [24]: 5 µg/mL (≈ 17.3 µM)
4 | Nc1nc(COC(=O)c2ccco2)cs1 | > 100 | > 100 | 0 | 6.25 (≈ 27.9 µM) | 6.25 (≈ 27.9 µM) | 6.25 (≈ 27.9 µM) | 6.25 (≈ 27.9 µM) | 6.25 (≈ 27.9 µM) | 16 | 16 | 16 | 16 | 16 | 6.25 (≈ 27.9 µM) | 25 (≈ 111 µM) | 6.25 (≈ 27.9 µM) | 25 (≈ 111 µM) | 6.25 (≈ 27.9 µM) | 16 | <10 | diameter of the inhibition zone (DIZ) (Talaromyces marneffei [21]): 16 mm; diameter of the inhibition zone (DIZ) [22]: <10 mm; diameter of the inhibition zone (DIZ) (Candida albicans [23]): 16 mm; MIC [24]: > 100 µg/mL
5 | Nc1nc(COC(=O)c2ccc3ccccc3c2)cs1 | 10 (≈ 35.2 µM) | 10 (≈ 35.2 µM) | <90 | 6.25 (≈ 22 µM) | 6.25 (≈ 22 µM) | 6.25 (≈ 22 µM) | 6.25 (≈ 22 µM) | 6.25 (≈ 22 µM) | 16 | 16 | 16 | 16 | 16 | 12.5 (≈ 44 µM) | 12.5 (≈ 44 µM) | 12.5 (≈ 44 µM) | 12.5 (≈ 44 µM) | 6.25 (≈ 22 µM) | 11 | 11 | diameter of the inhibition zone (DIZ) (Talaromyces marneffei [21]): 11 mm; diameter of the inhibition zone (DIZ) [22]: 11 mm; diameter of the inhibition zone (DIZ) (Candida albicans [23]): 16 mm; MIC [24]: 2.5 µg/mL (≈ 8.79 µM)
6 | Nc1nc(COC(=O)c2ccc([N+](=O)[O-])cc2)cs1 | 10 (≈ 35.8 µM) | 10 (≈ 35.8 µM) | 90 | 12.5 (≈ 44.8 µM) | 25 (≈ 89.5 µM) | 12.5 (≈ 44.8 µM) | 6.25 (≈ 22.4 µM) | 12.5 (≈ 44.8 µM) | 11 | <10 | 10 | 16 | 10 | 6.25 (≈ 22.4 µM) | 6.25 (≈ 22.4 µM) | 6.25 (≈ 22.4 µM) | 6.25 (≈ 22.4 µM) | 6.25 (≈ 22.4 µM) | 16 | 16 | diameter of the inhibition zone (DIZ) (Talaromyces marneffei [21]): 16 mm; diameter of the inhibition zone (DIZ) [22]: 16 mm; diameter of the inhibition zone (DIZ) (Candida albicans [23]): 16 mm; MIC [24]: 1 µg/mL (≈ 3.58 µM)
7 | Nc1nc(COC(=O)c2c(Cl)cc(Cl)cc2Cl)cs1 | > 100 | > 100 | <90 | 25 (≈ 74 µM) | 6.25 (≈ 18.5 µM) | 25 (≈ 74 µM) | 12.5 (≈ 37 µM) | 6.25 (≈ 18.5 µM) | <10 | 16 | <10 | 11 | 16 | 6.25 (≈ 18.5 µM) | 6.25 (≈ 18.5 µM) | 6.25 (≈ 18.5 µM) | 6.25 (≈ 18.5 µM) | 6.25 (≈ 18.5 µM) | 16 | 16 | diameter of the inhibition zone (DIZ) (Talaromyces marneffei [21]): 16 mm; diameter of the inhibition zone (DIZ) [22]: 16 mm; diameter of the inhibition zone (DIZ) (Candida albicans [23]): 16 mm; MIC [24]: 10 µg/mL (≈ 29.6 µM)
8 | Nc1nc(COC(=O)c2ccccc2)cs1 | > 100 | > 100 | 0 | 25 (≈ 107 µM) | 6.25 (≈ 26.7 µM) | 25 (≈ 107 µM) | 6.25 (≈ 26.7 µM) | 6.25 (≈ 26.7 µM) | <10 | 16 | <10 | 16 | 16 | 25 (≈ 107 µM) | 25 (≈ 107 µM) | 25 (≈ 107 µM) | 25 (≈ 107 µM) | 25 (≈ 107 µM) | <10 | <10 | diameter of the inhibition zone (DIZ) (Talaromyces marneffei [21]): <10 mm; diameter of the inhibition zone (DIZ) [22]: <10 mm; diameter of the inhibition zone (DIZ) (Candida albicans [23]): <10 mm; MIC [24]: > 100 µg/mL
9 | N#Cc1cccc(C(=O)OCc2csc(N)n2)n1 | > 100 | > 100 | <90 | 12.5 (≈ 48 µM) | 25 (≈ 96.1 µM) | 25 (≈ 96.1 µM) | 25 (≈ 96.1 µM) | 25 (≈ 96.1 µM) | 11 | <10 | <10 | <10 | <10 | 6.25 (≈ 24 µM) | 12.5 (≈ 48 µM) | 6.25 (≈ 24 µM) | 12.5 (≈ 48 µM) | 25 (≈ 96.1 µM) | 16 | 11 | diameter of the inhibition zone (DIZ) (Talaromyces marneffei [21]): 16 mm; diameter of the inhibition zone (DIZ) [22]: 11 mm; diameter of the inhibition zone (DIZ) (Candida albicans [23]): <10 mm; MIC [24]: 10 µg/mL (≈ 38.4 µM)

Source: ChEMBL document CHEMBL1944562, “Design, synthesis of some new (2-aminothiazol-4-yl)methylester derivatives as possible antimicrobial and antitubercular agents” (2012)
